In ChEMBL document CHEMBL1135645, “Synthesis and evaluation of analogues of 5'-([(Z)-4-amino-2-butenyl]methylamino)-5'-deoxyadenosine as inhibitors of tumor cell growth, trypanosomal growth, and HIV-1 infectivity” (J Med Chem, 2002):

Tests used:
[1] = tested on: Trypanosoma brucei rhodesiense; experiment: In vitro anti trypanosomal activity against Trypanosomal 243 (KETRI)strain; assay type: functional, organism-based
[2] = tested on: Trypanosoma brucei rhodesiense; experiment: In vitro anti trypanosomal activity against Trypanosomal 243 As 10e-3 (KETRI)strain; assay type: functional, organism-based
[3] = tested on: Trypanosoma brucei brucei; experiment: In vitro anti trypanosomal activity against Trypanosomal 110 (EATRO)strain; assay type: functional, organism-based
[4] = tested on: Trypanosoma brucei rhodesiense; experiment: In vitro anti trypanosomal activity against Trypanosomal 269 (KETRI)strain; assay type: functional, organism-based
L1210 [5] = experiment: In vitro Anti Neoplastic Activity against L1210 murine leukemia Cell lines; assay type: functional, cell-based; conditions: Mus musculus
Summary of the method: (§1)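 SRB growth assay. Cell lines were grown as monolayers in RPMI-1640 with 5% FCS, 5% NuSerum IV, 20 mM HEPES and 2 mM glutamine, and seeded at 400–1200 cells/well. They attached for 15–18 h before drug. Ten concentrations over 5 logs were tested, with final DMSO ≤0.25%. Exposure was 72 h at 37 °C. Cells were TCA-fixed, stained with sulforhodamine B and read at OD 570 nm. IC50 is 50% growth inhibition.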

L1210 [6] = experiment: In Vitro inhibition of L1210 Murine Leukemia Cells by the compound at a dose of 100 uM; assay type: functional; conditions: Mus musculus
[7] = tested on: Trypanosoma brucei rhodesiense; experiment: In Vitro inhibition of Trypanosomal 243 (KETRI)strain by the compound at a dose of 100 uM; assay type: functional
MCF7 [8] = experiment: In vitro anti Neoplastic Activity against Adriamycin resistant Human Breast adenocarcinoma MCF7-Adr Cell lines; assay type: functional, cell-based; summary of the method: as §1
HT-29 [9] = experiment: In vitro anti Neoplastic Activity in Human Colon adenocarcinoma HT-29 Cell lines; assay type: functional, cell-based; summary of the method: as §1
L1210 [10] = experiment: In vitro inhibition of AdoMetDC derived from L1210 Murine Leukemia Cells.; assay type: functional; conditions: Mus musculus, read-out: ID50 (the source's name)
MCF7 [11] = experiment: In vitro anti Neoplastic Activity against Human Breast adenocarcinoma MCF-7 Cell lines; assay type: functional, cell-based; summary of the method: as §1
A121 [12] = experiment: In vitro anti Neoplastic Activity against Human ovarian carcinoma A121 Cell lines; assay type: functional, cell-based; summary of the method: as §1
A549 [13] = experiment: In vitro anti Neoplastic Activity against Human non small cell lung carcinoma A549 Cell lines; assay type: functional, cell-based; summary of the method: as §1
MCF7 [14] = experiment: In vitro Anti Neoplastic Activity against Human Breast adenocarcinoma MCF-7 Cell lines; assay type: functional, cell-based; summary of the method: as §1
[15] = tested on: Trypanosoma brucei rhodesiense; experiment: In vitro antitrypanosomal activity against Trypanosomal 243 (KETRI)strain at a dose of 100 uM; assay type: functional
HT-29 [16] = experiment: In vitro Antineoplastic Activity in Human Colon adenocarcinoma HT-29 Cell lines; assay type: functional, cell-based; summary of the method: as §1
[17] = tested on: Trypanosoma brucei brucei; experiment: In vitro antitrypanosomal activity against Trypanosomal 110 (EATRO)strain at a dose of 100 uM; assay type: functional
MCF7 [18] = experiment: In vitro Anti Neoplastic Activity against Adriamycin resistant Human Breast adenocarcinoma MCF7-Adr Cell lines; assay type: functional, cell-based; summary of the method: as §1
A121 [19] = experiment: In vitro Antineoplastic Activity against Human ovarian carcinoma A121 Cell lines; assay type: functional, cell-based
A549 [20] = experiment: In vitro Antineoplastic Activity against Human non small cell lung carcinoma A549 Cell lines; assay type: functional, cell-based
[21] = tested on: Trypanosoma brucei rhodesiense; experiment: In vitro antitrypanosomal activity against Trypanosomal 269 (KETRI)strain; assay type: functional, organism-based
[22] = tested on: Trypanosoma brucei rhodesiense; experiment: In vitro antitrypanosomal activity against Trypanosomal 243 (KETRI)strain; assay type: functional, organism-based
[23] = tested on: Trypanosoma brucei rhodesiense; experiment: In vitro antitrypanosomal activity against Trypanosomal 243 As 10e-3 (KETRI)strain; assay type: functional, organism-based
L1210 [24] = experiment: In vitro Neoplastic Activity against L1210 mucerine leukemia Cell lines; assay type: functional, cell-based; conditions: Mus musculus; summary of the method: as §1
[25] = tested on: Trypanosoma brucei brucei; experiment: In vitro antitrypanosomal activity against Trypanosomal 110 (EATRO)strain; assay type: functional, organism-based

CN(C/C=C\CN)C[C@H]1O[C@@H](n2cnc3c(N)nc(N)nc32)[C@H](O)[C@@H]1O
IC50 [1]: 3.8 µM
IC50 [2]: 2 µM
IC50 [3]: 4.5 µM
IC50 [4]: 19 µM

CN(Cc1ccccc1CN)C[C@H]1OC(n2cnc3c(N)ncnc32)[C@H](O)[C@@H]1O (some centres not stated)
IC50 [3]: 14 µM
IC50 (L1210 [5]): > 600 µM
inhibition at 100 µM (L1210 [6]): 41%
inhibition at 100 µM [7]: 42%

CN(C/C=C\CN)CCOCn1cnc2c(N)nc(N)nc21
IC50 [1]: 6.6 µM
IC50 [2]: 0.96 µM
IC50 [3]: 10 µM
IC50 (MCF7 [8]): > 100 µM
IC50 (HT-29 [9]): > 100 µM
IC50 (L1210 [10]): > 100 µM
IC50 (MCF7 [11]): > 100 µM
IC50 [4]: 11 µM
IC50 (A121 [12]): > 100 µM
IC50 (A549 [13]): > 100 µM

CNC[C@H]1OC(n2cnc3c(N)ncnc32)[C@H](O)[C@@H]1O (some centres not stated)
IC50 (MCF7 [14]): > 100 µM
IC50 (L1210 [5]): > 600 µM
inhibition at 100 µM [15]: 26%
IC50 (HT-29 [16]): > 100 µM
inhibition at 100 µM [17]: 44%
IC50 (MCF7 [18]): > 100 µM
IC50 (A121 [19]): > 100 µM
IC50 (A549 [20]): > 100 µM

CN(C/C=C\CN)CC1OC(n2cnc3c(N)ncnc32)CC1O (configuration not stated)
IC50 [21]: 74 µM
IC50 [22]: 2.9 µM
IC50 [23]: 30 µM
IC50 (L1210 [24]): 500 µM
IC50 [25]: 4.2 µM
IC50 (L1210 [10]): 20 µM
